Test results reported in ChEMBL document CHEMBL4400522, “Chikungunya virus inhibition by synthetic coumarin-guanosine conjugates” (Eur J Med Chem, 2019).

Tests used:
[1] = system: Chikungunya virus; experiment: Antiviral activity against Chikungunya virus 899 infected in African green monkey Vero A cells assessed as inhibition of viral RNA replication by RT-qPCR analysis; type: functional, organism-based; conditions: Chikungunya virus, 899, Vero
[2] = Cytotoxicity against African green monkey Vero A cells by MTS assay; type: cell-based; conditions: chlorocebus aethiops
How it was run: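 Host-cell metabolism in Vero subtype A cells was measured by MTS read-out. CC50 is the concentration reducing host-cell metabolism by 50%. It was determined only for selected conjugates.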

[3] = Aqueous solubility of the compound measured per 100 ml; type: physicochemical; conditions: buffer
[4] = Selectivity index, ratio of CC50 for African green monkey Vero A cells to EC50 for chikungunya virus 899 infected in African green monkey Vero A cells; type: toxicity; conditions: read-out: Ratio CC50/EC50
[5] = Lipophilicity, log P of the compound; type: physicochemical; conditions: octanol/water
[6] = system: Chikungunya virus; experiment: Antiviral activity against Chikungunya virus infected in African green monkey Vero cells assessed as reduction in virus-induced cytopathic effect after 7 days by MTS assay; type: functional, organism-based; conditions: 168 h
[7] = Selectivity index, ratio of CC50 for African green monkey Vero cells to EC50 for chikungunya virus infected in African green monkey Vero E6 cells; type: toxicity, Vero C1008; conditions: read-out: Ratio CC50/EC50
[8] = system: Chikungunya virus; experiment: Antiviral activity against Chikungunya virus infected in African green monkey Vero E6 cells assessed as reduction in virus-induced cytopathic effect; type: functional, organism-based; conditions: Vero C1008
[9] = Selectivity index, ratio of CC50 for African green monkey Vero E6 cells to EC50 for chikungunya virus infected in African green monkey Vero cells; type: toxicity, Vero C1008; conditions: read-out: Ratio CC50/EC50

SMILES | EC50 [1] | also measured
Nc1nc(SCc2cc3cc(F)ccc3oc2=O)c2nc(SCc3cc4cc(F)ccc4oc3=O)n([C@@H]3O[C@H](CO)[C@@H](O)[C@H]3O)c2n1 | > 146 µM | 
Nc1nc(SCc2cc3cc(Cl)ccc3oc2=O)c2nc(SCc3ccccc3)n([C@@H]3O[C@H](CO)[C@@H](O)[C@H]3O)c2n1 | > 163 µM | 
Nc1nc(SCc2cc3ccccc3oc2=O)c2nc(SCc3cc4ccccc4oc3=O)n([C@@H]3O[C@H](CO)[C@@H](O)[C@H]3O)c2n1 | > 154 µM | 
COc1ccc2oc(=O)c(CSc3nc(N)nc4c3nc(SCc3cc5cc(OC)ccc5oc3=O)n4[C@@H]3O[C@H](CO)[C@@H](O)[C@H]3O)cc2c1 | 9.9 µM | CC50 [2]: > 212 µM; solubility [3]: 7.2 mg; selectivity ratio [4]: > 21.7; logP [5]: 3.01
CSc1nc2c(SCc3cc4cc(C)ccc4oc3=O)nc(N)nc2n1[C@@H]1O[C@H](CO)[C@@H](O)[C@H]1O | > 194 µM | 
Cc1ccc2oc(=O)c(CSc3nc(N)nc4c3nc(SCc3cc5cc(C)ccc5oc3=O)n4[C@@H]3O[C@H](CO)[C@@H](O)[C@H]3O)cc2c1 | 40.9 µM | CC50 [2]: 81.3 µM; selectivity ratio [4]: 1.98; logP [5]: 3.22
Nc1nc(SCc2cc3ccccc3oc2=O)c2nc(SCc3ccccc3)n([C@@H]3O[C@H](CO)[C@@H](O)[C@H]3O)c2n1 | > 173 µM | 
Nc1nc2c(nc(SCc3cccc4ccccc34)n2[C@@H]2O[C@H](CO)[C@@H](O)[C@H]2O)c(=S)[nH]1 | > 212 µM | 
Nc1nc2c(nc(SCc3ccccc3)n2[C@@H]2O[C@H](CO)[C@@H](O)[C@H]2O)c(=S)[nH]1 | > 237 µM | 
CSc1nc2c(SCc3cc4cc(Cl)ccc4oc3=O)nc(N)nc2n1[C@@H]1O[C@H](CO)[C@@H](O)[C@H]1O | > 186 µM | 
C=C(C)[C@@]12OC3(c4ccccc4)O[C@@H]1[C@@H]1[C@@H]4O[C@]4(CO)[C@@H](O)[C@@]4(O)[C@@H](C=C(C)[C@@H]4O)[C@@]1(O3)[C@H](C)[C@@H]2OC(=O)C(C)CCCCCCCC (stereo partly specified) |  | EC50 [6]: 0.6 µM; selectivity ratio [7]: 71.7
Nc1nc(SCc2cc3ccccc3oc2=O)c2nc(SCc3cccc4ccccc34)n([C@@H]3O[C@H](CO)[C@@H](O)[C@H]3O)c2n1 | > 159 µM | 
CCN1C(=O)CCSC1c1cc2cc(Cc3ccc4oc(C5SCCC(=O)N5CC)cc4c3)ccc2o1 (stereo unspecified) |  | EC50 [8]: 1.9 µM; selectivity ratio [9]: 75
CSc1nc2c(SCc3cc4cc(Br)ccc4oc3=O)nc(N)nc2n1[C@@H]1O[C@H](CO)[C@@H](O)[C@H]1O | > 172 µM | 
Nc1nc(SCc2cc3cc(Br)ccc3oc2=O)c2nc(SCc3cc4cc(Br)ccc4oc3=O)n([C@@H]3O[C@H](CO)[C@@H](O)[C@H]3O)c2n1 | > 124 µM | 
CSc1nc2c(SCc3cc4ccccc4oc3=O)nc(N)nc2n1[C@@H]1O[C@H](CO)[C@@H](O)[C@H]1O | > 198 µM | 
Nc1nc(SCc2cc3cc(Cl)ccc3oc2=O)c2nc(SCc3cc4cc(Cl)ccc4oc3=O)n([C@@H]3O[C@H](CO)[C@@H](O)[C@H]3O)c2n1 | > 140 µM | 
Nc1nc2c(nc(S)n2[C@@H]2O[C@H](CO)[C@@H](O)[C@H]2O)c(=S)[nH]1 | > 302 µM | logP [5]: -0.13
COc1cccc2cc(CSc3nc(N)nc4c3nc(SCc3cc5cccc(OC)c5oc3=O)n4[C@@H]3O[C@H](CO)[C@@H](O)[C@H]3O)c(=O)oc12 | 10.3 µM | CC50 [2]: 96.5 µM; selectivity ratio [4]: 9.37; logP [5]: 2.97
COc1ccc2oc(=O)c(CSc3nc(N)nc4c3nc(SCc3cccc5ccccc35)n4[C@@H]3O[C@H](CO)[C@@H](O)[C@H]3O)cc2c1 | 13.9 µM | CC50 [2]: > 227 µM; selectivity ratio [4]: > 16.3; logP [5]: 3.77
Nc1nc(SCc2cc3cc(Br)ccc3oc2=O)c2nc(SCc3ccccc3)n([C@@H]3O[C@H](CO)[C@@H](O)[C@H]3O)c2n1 | > 152 µM | 
CSCc1cc2ccccc2oc1=O | > 485 µM | 
COc1ccc2oc(=O)c(CSc3nc(N)nc4c3nc(SCc3ccccc3)n4[C@@H]3O[C@H](CO)[C@@H](O)[C@H]3O)cc2c1 | > 164 µM | logP [5]: 2.78
COc1cccc2cc(CSc3nc(N)nc4c3nc(SC)n4[C@@H]3O[C@H](CO)[C@@H](O)[C@H]3O)c(=O)oc12 | > 188 µM | 
